bCat KO growth – beta-catenin-lacking colon tumor cell growth suppression; 140,000 compounds, 1.5% hits; AID 818; HCT116 beta-catenin knockout viability, CellTiter-Glo, 60 h; hits give low values; viability, % at 10 µM;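 active = viability at or under a set limit, the compound median less 4 SD, cut at about 6% in these data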
Dynein cargo inh – dynein cargo transport inhibition; z-score, hits read low; 220,000 compounds, 0.47% hits; 3617.4 mouse cells, GR-EGFP nuclear translocation imaging; test concentration mostly 20 µM; stimulated with dexamethasone, 1 µM; hits give low values;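 active = plate z-score of nuclear minus cytoplasmic receptor signal below a set negative limit, without overly bright fluorescence or cell loss, cut at about -3.5 in these data, passing the limit was not always enough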;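 note: z-score of nuclear minus cytoplasmic ring GR-EGFP intensity difference per well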
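Buffer or medium – tet-free medium with charcoal-stripped serum · Signal – automated 10x imaging of fixed Hoechst-stained cells · Also added – dexamethasone agonist, 1.0 µM final, for 30 min · Incubation – induction 48 h, compound 1 h, agonist 30 min · Read-out – GR-EGFP nuclear translocation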
Autophagy HCS – autophagy modulation, high-content screen; calls only at 10 µM (by protocol); MEF GFP-LC3 puncta imaging; test concentration mostly 10 µM; 190,000 compounds, 0.98% hits;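 active = percentage of spot-positive cells more than 3 SD above its plate mean, without a fluorescence outlier flag or 80% toxicity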
L major viab – Leishmania major promastigote growth inhibition; Leishmania major promastigotes, resazurin fluorescence viability; inhibition, % at 10 µM; 200,000 compounds, 9% hits; AID 1063; in the data active = inhibition above about 50%;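 note: promastigotes grown with compound for 44 hours at 28 °C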
PTEN del growth – growth suppressors of cells with PTEN tumor suppressor deletion. HCT116 PTEN-null viability, CellTiter-Glo, 60 h; hits give low values. viability, % at 10 µM. 140,000 compounds, 1.2% hits;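 active = viability at or below a set limit, 4 SD under the median of all tested compounds, cut at about 3.7% in these data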;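 note: PTEN knockout HCT116 line with beta catenin targeted HCT116 as companion control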
Of the large screens only hits and unclear results are named; the others gave an inactive call. Shown are actives, neighbours in structure and some others; about 9.2% of the full set was active somewhere.

O=c1cc(CN2CCN(C/C=C/c3ccccc3)CC2)c2cc(O)ccc2o1	L major viab 51.0
Cc1ccc2c(N)[nH]nc2n1	none (no result: bCat KO growth, PTEN del growth)
CC(C)CC(NC(=O)C1CCCCC1)C(=O)N1CCN(c2ccccn2)CC1 (stereo not drawn)	none
O=C(c1ccccc1)N1CCN(c2ccc([N+](=O)[O-])c(NCC3CCCO3)c2)CC1 (stereo not drawn)	none (no result: bCat KO growth, PTEN del growth)
Cc1cccc(-n2c(CNC(=O)c3ccc(S(=O)(=O)N(C)C)cc3)nnc2SCC(=O)Nc2ccc(F)cc2)c1	none
CCc1nc(N2CCN(Cc3ccc4c(c3)OCO4)CC2)c2oc3ccccc3c2n1	none
CCC1CCCN1Cn1cnc2c([nH]c3ccc(OC)cc32)c1=O (stereo not drawn)	L major viab 66
O=C(Nc1ccc(C(=O)OC[C@@H]2CCCN3CCCC[C@H]23)cc1)c1cccc(Br)c1	L major viab 68.4
COCCOC(=O)c1c(N)n(CCCN2CCOCC2)c2nc3ccccc3nc12	none (no result: bCat KO growth, Autophagy HCS, L major viab, PTEN del growth)
Cc1ccc(CN2CCN(C(=O)c3ccncc3)CC2)cc1	none (no result: bCat KO growth, PTEN del growth)
Cc1ccc(-c2cc(NC(=O)CCl)n(-c3ccccc3)n2)cc1	bCat KO growth 2.6, Autophagy HCS active, L major viab 100.2, PTEN del growth 2.0
S=c1[nH]nc(C2CCCCC2)n1Cc1ccccc1	none (no result: bCat KO growth, PTEN del growth)
O=C(NCC1CCCO1)c1cccc(Oc2ccc([N+](=O)[O-])cc2Cl)c1 (stereo not drawn)	none (no result: bCat KO growth, PTEN del growth)
CC1=NNC(=O)C1CC(=O)N/N=C(\C)c1ccco1 (stereo not drawn)	none (no result: bCat KO growth, PTEN del growth)
O=C(c1cc2ccccc2o1)N1CCN(c2ccccc2Cl)CC1	none
CCN1CCCC1CNC(=O)c1cc2c(-c3cccc(OC)c3)nn(C)c2s1 (stereo not drawn)	bCat KO growth 2.6, L major viab 82
CN1CCN(S(=O)(=O)c2ccc(NC(=O)c3csc4ccccc34)cc2)CC1	L major viab 56
CC(NCc1ccc(-c2ccccc2)cc1)C(O)c1ccccc1 (stereo not drawn)	bCat KO growth 2.8, L major viab 99
COc1cccc(OC)c1C(=O)OCC(=O)NC(=O)NCc1ccccc1	none (no result: bCat KO growth, PTEN del growth)
CCCCN(C(=O)c1ccc(S(=O)(=O)N(C)C)cc1)c1nc2ccccc2s1	none
CCC1CCCCN1C(=O)COc1c(Br)cc(Br)c2cccnc12 (stereo not drawn)	none (no result: bCat KO growth, PTEN del growth)
COc1ccccc1C1CC(c2ccc(Br)cc2)=NN1C(=O)c1cccnc1 (stereo not drawn)	L major viab 51.1
CC1Cc2ccccc2N1S(=O)(=O)c1cccc(C(=O)N2CCN(c3ncccn3)CC2)c1 (stereo not drawn)	L major viab 77 (no result: bCat KO growth, PTEN del growth)
COc1ccc(N(C(C)C(=O)N/N=C(\C)C(C)(C)C)S(C)(=O)=O)cc1 (stereo not drawn)	none (no result: bCat KO growth, PTEN del growth)
O=C(O)CCC(=O)CCC(=O)c1ccc(Cl)cc1	none
CCCOc1nc2c(c(=O)n(C)c(=O)n2C)n1Cc1cccc2ccccc12	L major viab 65
COc1ccc(-c2csc3ncnc(NCCN4CCOCC4)c23)cc1	none (no result: Autophagy HCS)
Cc1ccc(C)c(OCCCNC2CCCC2)c1C	L major viab 97 (no result: bCat KO growth, PTEN del growth)
Cc1ccc(-c2cc(C(F)F)nc(NCC3CCCO3)n2)cc1 (stereo not drawn)	L major viab 64
CC1=NN(c2ccc(Cl)cc2)C(=O)/C1=C\c1cccn1-c1ccc(S(N)(=O)=O)cc1	L major viab 50.4
CCN1C(=O)/C(=C/c2nc3ccccc3c(=O)n2-c2ccccc2)c2ccccc21	L major viab 71
Cc1occc1-c1nnc(-c2cc([N+](=O)[O-])cc([N+](=O)[O-])c2)o1	L major viab 82.1 (no result: bCat KO growth, PTEN del growth)
CCOc1ccc(OCCNC2CCCC2)cc1	L major viab 84
NC(=O)COC(=O)[C@@H]1CC(O)CN1S(=O)(=O)c1ccc2c(c1)OCCO2 (stereo partly drawn)	none (no result: bCat KO growth, Autophagy HCS, L major viab, PTEN del growth)
Cc1nc2nc3c(cn2n1)C(=O)CCC3	none
CCCCc1ccc(C2C3=C(CC(C)(C)CC3=O)NC3=C2C(=O)c2ccccc23)cc1 (stereo not drawn)	L major viab 99.0
COc1cc(NC(=O)Cn2nc(C(F)(F)F)c(Br)c2C)cc([N+](=O)[O-])c1	L major viab 98
CCOC(=O)Cn1nc(C)n(-c2ccc(F)cc2)c1=O	none (no result: bCat KO growth, PTEN del growth)
CN(C)CCCCOc1ccccc1-c1ccccc1	none

Compound activity deposited in PubChem BioAssay by several laboratories.
